From PMC6008205 (Journal of controlled release : official journal of the …, 2018)

Tests used:
[1] = ANS spectrofluorimetric analysis of hydrophobic regions; type: physicochemical; conditions: ANS 0.2 µM, CSPNs 2–16 µM, excitation 356 nm; relative to 2F-RT
Method in brief: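 Test peptides were dissolved in water at 2–16 µM, and the ANS probe was added at 0.2 µM. Spectra were read on a fluorescence microplate reader at ambient temperature, with excitation at 356 nm and emission scanned from 380–600 nm. All measurements were done in triplicate and reported as arithmetic mean ± standard deviation.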

[2] = Tapping mode AFM analysis of nanodrill size and mechanical stability; conditions: tapping mode AFM on mica under water, 400 µM peptide solution
[3] = Dynamic light scattering particle size and PDI of CSPNs; type: physicochemical; conditions: DLS in ultrapure water, peptide nanodrills 0.4 mM, triplicate
Method in brief: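 Nanodrills formed spontaneously on vortexing peptide in ultrapure water or PBS pH 7.4. They were measured at 0.4 mM by dynamic light scattering in a quartz cuvette after 2 min equilibration. Measurements were done in triplicate and reported as arithmetic mean ± standard deviation.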

- Mean ANS fluorescence intensity compared to 2F-RT [1]: five-fold increase
- Aspect ratio by AFM [2]: 6.2±3.9
- Nanodrill size (length) by AFM [2]: 105±67 nm
- PDI [3]: 0.434
Substance: FFF--(RADA)2-Tat [3F-RT]
